Experimental data as given in ChEMBL document CHEMBL1152672, “Side chain azasteroids and thiasteroids as sterol methyltransferase inhibitors in ergosterol biosynthesis” (2009).
Converted amounts (≈) assume the structure as drawn.

How the values were obtained:
[1] = tested on: Yarrowia lipolytica; test: Antimicrobial activity against Yarrowia lipolytica after 48 hrs; type: functional
Procedure, shortened: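 Broth dilution MIC per DIN 58940-84. Log-phase Y. lipolytica in yeast extract/peptone/glucose medium, counted against a 0.5 McFarland standard (A570) and seeded at 50,000 CFU/mL in 2 mL wells. Compounds added from ethanol; final concentrations 2 to 0.06125 µg/mL unless otherwise stated. Plates incubated 48 ± 2 h at 28 °C. MIC is the lowest concentration with no visible growth.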

[2] = biological target: T1, Sterol 24-C-methyltransferase (Yarrowia lipolytica) (UniProt Q6C2D9); test: Inhibition of Yarrowia lipolytica 24-SMT assessed as lanosterol-3-trimethylsilyl derivative at 0.2 ug/mL after 48 hrs by GC-MS analysis relative to untreated control; design: scale not given: the % may be the effect or the level left
T1 sequence (whole entry): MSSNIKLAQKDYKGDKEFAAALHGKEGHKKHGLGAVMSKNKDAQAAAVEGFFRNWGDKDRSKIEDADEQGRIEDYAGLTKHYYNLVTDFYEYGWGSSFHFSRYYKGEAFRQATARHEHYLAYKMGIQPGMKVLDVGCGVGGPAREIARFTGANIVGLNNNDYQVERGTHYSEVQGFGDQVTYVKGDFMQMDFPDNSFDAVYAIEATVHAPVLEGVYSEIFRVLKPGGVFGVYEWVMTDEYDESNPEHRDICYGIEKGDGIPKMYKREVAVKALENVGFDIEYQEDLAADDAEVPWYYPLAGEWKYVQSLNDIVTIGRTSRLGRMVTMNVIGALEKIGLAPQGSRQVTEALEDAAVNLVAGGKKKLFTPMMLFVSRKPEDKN
Procedure, shortened: (§1)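 Whole-cell sterol profiling. Y. lipolytica at 50,000 CFU/mL was exposed to compounds added from ethanol for 48 ± 2 h at 28 °C, and the MIC/2 and/or MIC/4 wells were used. Cells were pelleted and PBS-washed, then saponified in 1 M NaOH at 70 °C for 1 h. Sterols were extracted into TBME with a cholesterol internal standard and silylated to TMS ethers. GC-MS full scan, with each sterol given as % of total integrated quantifier-ion area.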

[3] = biological target: T1, Sterol 24-C-methyltransferase (Yarrowia lipolytica); test: Inhibition of Yarrowia lipolytica 24-SMT assessed as dehydroergosterol-3-trimethylsilyl derivative at 0.2 ug/mL after 48 hrs by GC-MS analysis relative to untreated control; design: scale not given: the % may be the effect or the level left; procedure, shortened: as §1
[4] = biological target: T1, Sterol 24-C-methyltransferase (Yarrowia lipolytica); test: Inhibition of Yarrowia lipolytica 24-SMT assessed as 14-alpha-methylergosta-8,24(28)-dien-3beta,6alpha-di-trimethylsilyl derivative at 0.2 ug/mL after 48 hrs by GC-MS analysis relative to untreated control; design: scale not given: the % may be the effect or the level left
Procedure, shortened: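 Y. lipolytica whole cells, inoculated at 50,000 CFU/mL in yeast extract/peptone/glucose medium, exposed to compound (ethanol solution, 10 µL per 2 mL well), 48 ± 2 h, 28 °C. Wells at MIC/2 and/or MIC/4 pelleted, saponified in 1 M NaOH at 70 °C for 1 h, extracted with TBME and silylated. GC–MS with cholesterol internal standard. Each sterol given as percent of total integrated area; ethanol-only wells as control.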

[5] = biological target: T1, Sterol 24-C-methyltransferase (Yarrowia lipolytica); test: Inhibition of Yarrowia lipolytica 24-SMT assessed as ergosterol-3-trimethylsilyl derivative level at 0.2 ug/mL after 48 hrs by GC-MS analysis relative to untreated control; design: scale not given: the % may be the effect or the level left; procedure, shortened: as §1
[6] = biological target: T1, Sterol 24-C-methyltransferase (Yarrowia lipolytica); test: Inhibition of Yarrowia lipolytica 24-SMT assessed as 5-dehydroepisterol-3-trimethylsilyl derivative at 1 ug/mL after 48 hrs by GC-MS analysis relative to untreated control; design: scale not given: the % may be the effect or the level left; procedure, shortened: as §1
[7] = biological target: T1, Sterol 24-C-methyltransferase (Yarrowia lipolytica); test: Inhibition of Yarrowia lipolytica 24-SMT assessed as cholesta-7,24-dien-3-trimethylsilyl derivative at 2 ug/mL after 48 hrs by GC-MS analysis relative to untreated control; design: scale not given: the % may be the effect or the level left; procedure, shortened: as §1
[8] = biological target: T1, Sterol 24-C-methyltransferase (Yarrowia lipolytica); test: Inhibition of Yarrowia lipolytica 24-SMT assessed as cholesta-5,7,24-trien-3-trimethylsilyl derivative at 2 ug/mL after 48 hrs by GC-MS analysis relative to untreated control; design: scale not given: the % may be the effect or the level left; procedure, shortened: as §1
[9] = biological target: T1, Sterol 24-C-methyltransferase (Yarrowia lipolytica); test: Inhibition of Yarrowia lipolytica 24-SMT assessed as 5-dehydroepisterol-3-trimethylsilyl derivative at 2 ug/mL after 48 hrs by GC-MS analysis relative to untreated control; design: scale not given: the % may be the effect or the level left; procedure, shortened: as §1
[10] = biological target: T1, Sterol 24-C-methyltransferase (Yarrowia lipolytica); test: Inhibition of Yarrowia lipolytica 24-SMT assessed as cholesta-7,24-dien-3-trimethylsilyl derivative at 1 ug/mL after 48 hrs by GC-MS analysis relative to untreated control; design: scale not given: the % may be the effect or the level left; procedure, shortened: as §1
[11] = biological target: T1, Sterol 24-C-methyltransferase (Yarrowia lipolytica); test: Inhibition of Yarrowia lipolytica 24-SMT assessed as dehydroergosterol-3-trimethylsilyl derivative at 2 ug/mL after 48 hrs by GC-MS analysis relative to untreated control; design: scale not given: the % may be the effect or the level left; procedure, shortened: as §1
[12] = biological target: T1, Sterol 24-C-methyltransferase (Yarrowia lipolytica); test: Inhibition of Yarrowia lipolytica 24-sterol C-methyltransferase assessed as ergosterol-3-trimethylsilyl derivative level at 1 ug/mL after 48 hrs by GC-MS analysis relative to untreated control; design: scale not given: the % may be the effect or the level left; procedure, shortened: as §1
[13] = biological target: T1, Sterol 24-C-methyltransferase (Yarrowia lipolytica); test: Inhibition of Yarrowia lipolytica 24-sterol C-methyltransferase assessed as ergosterol-3-trimethylsilyl derivative level at 2 ug/mL after 48 hrs by GC-MS analysis relative to untreated control; design: scale not given: the % may be the effect or the level left; procedure, shortened: as §1
[14] = biological target: T1, Sterol 24-C-methyltransferase (Yarrowia lipolytica); test: Inhibition of Yarrowia lipolytica 24-SMT assessed as zymosterol-3-trimethylsilyl derivative level at 2 ug/mL after 48 hrs by GC-MS analysis relative to untreated control; design: scale not given: the % may be the effect or the level left; procedure, shortened: as §1
[15] = biological target: T1, Sterol 24-C-methyltransferase (Yarrowia lipolytica); test: Inhibition of Yarrowia lipolytica 24-SMT assessed as dehydroergosterol-3-trimethylsilyl derivative at 1 ug/mL after 48 hrs by GC-MS analysis relative to untreated control; design: scale not given: the % may be the effect or the level left; procedure, shortened: as §1
[16] = biological target: T1, Sterol 24-C-methyltransferase (Yarrowia lipolytica); test: Inhibition of Yarrowia lipolytica 24-sterol C-methyltransferase assessed as cholesta-5,7,24-trien-3-trimethylsilyl derivative at 1 ug/mL after 48 hrs by GC-MS analysis relative to untreated control; design: scale not given: the % may be the effect or the level left; procedure, shortened: as §1

## CC(=O)N1CCN(c2ccc(OCC3COC(Cn4ccnc4)(c4ccc(Cl)cc4Cl)O3)cc2)CC1 (configuration not stated) [KETOCONAZOLE]
[1]
  MIC: 0.5 µg/mL (≈ 0.941 µM)
[2]
  Activity: 28.9%
[3]
  Activity: 59.1%
[4]
  Activity: 2.4%
[5]
  Activity: 9.6%

## C[C@H](CNCCN1CCCC1)[C@H]1CC[C@H]2C3=CC[C@H]4C[C@@H](O)CC[C@]4(C)[C@H]3CC[C@]12C
[6]
  Activity: 4.8%
[7]
  Activity: 6%
[8]
  Activity: 46.6%
[9]
  Activity: 3.6%
[1]
  MIC: > 2 µg/mL
[10]
  Activity: 3.6%
[11]
  Activity: 40.1%
[12]
  Activity: 1.7%
[13]
  Activity: 3.3%
[14]
  Activity: 0.4%
[15]
  Activity: 65.4%
[16]
  Activity: 24.3%
